# Laboratory results reported in paper PMC7760462 (ACS Central Science, 2020).
# Assays:
# MRSA (USA100) = test: Antimicrobial activity against extracellular bacteria; assay type: cell-based, methicillin-resistant Staphylococcus aureus; settings: Staphylococcus aureus, MRSA|USA100, 18 h, read-out: extracellular MIC, MRSA
# VRE (ATCC51858) = test: as above; assay type: cell-based, vancomycin-resistant enterococci; settings: Enterococcus, 18 h, read-out: extracellular MIC, VRE
# RAW 264.7 macrophages = test: MTT cell viability assay; assay type: cell-based; settings: Mus musculus, RAW264.7, 24 h, read-out: IC50, RAW
# [1] = tested on: bacteria exposed to subinhibitory concentrations; test: Resistance test by serial passage; assay type: cell-based
# S. aureus (ATCC12608) = test: Characterization of cell wall inhibition by SEM; assay type: cell-based, Staphylococcus aureus; settings: S. aureus treated 12 h at drug/bacteria ratio equivalent to MIC determination
# How it was run: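 S. aureus ATCC12608 was treated with the test compound, with PBS, free vancomycin and the unconjugated polypeptide as comparators. Cell wall morphology was then examined by scanning electron microscopy.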
# [2] = tested on: kidney of MRSA-infected mice; test: Kidney histology analysis; assay type: in vivo, mice (CD1-IGS); settings: 72 h after infection (Figure 5e)
# How it was run: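 Mice were infected with MRSA USA100 (2 × 10^7 CFU) by tail-vein injection at 0 h. They received intraperitoneal PBS, vancomycin (100 mg/kg), test compound (72 mg/kg) or unconjugated polypeptide (50 mg/kg, molar equivalent) at 24 and 36 h. Mice were sacrificed at 72 h, and kidneys were H&E-stained for granulomatous foci, immune-cell infiltration and tubular necrosis.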
# [3] = by previous studies; cited from earlier work
compound,measurement,setting,value
"CN[C@H](CC(C)C)C(=O)N[C@H]1C(=O)N[C@@H](CC(N)=O)C(=O)N[C@H]2C(=O)N[C@H]3C(=O)N[C@H](C(=O)N[C@H](C(=O)O)c4cc(O)cc(O)c4-c4cc3ccc4O)[C@H](O)c3ccc(c(Cl)c3)Oc3cc2cc(c3O[C@@H]2O[C@H](CO)[C@@H](O)[C@H](O)[C@H]2O[C@H]2C[C@](C)(N)[C@H](O)[C@H](C)O2)Oc2ccc(cc2Cl)[C@H]1O [Van, vancomycin]",MIC,MRSA (USA100),0.69 µM
same,MIC,VRE (ATCC51858),176 µM
same,IC50,RAW 264.7 macrophages,> 706 µM
same,"resistance induction, change in MIC",[1]; over/after 20 passages at subinhibitory concentration,tripling
same,"resistance induction, change in MIC",[1]; within 5 passages at subinhibitory concentration,MIC doubling
same,cell wall appearance by SEM,S. aureus (ATCC12608),damaged bacterial cell wall
same,granulomatous foci in kidney (H&E),[2],almost no granulomatous foci
same,serum Cmax,[3],~50 µg/mL
